# Experimental data published in ChEMBL document CHEMBL5715938, “The protein kinase Cbeta-selective inhibitor, Enzastaurin (LY317615.HCl), suppresses signaling through the AKT pathway, induces apoptosis, and suppresses growth of human colon cancer and glioblastoma xenografts” (Cancer Res, 2005).
# Calls of active or inactive are those of the source. The rule behind the calls is not given here.
# Key:
# [1] = molecular target: Mitogen-activated protein kinase 9 (Homo sapiens) (UniProt P45984); assay: Inhibition of JNK2alpha2 (unknown origin) at 1 micromol/L relative to control; conditions: dose 1.0 µmol/L
# In short: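 Upstate Kinase Profiler panel at 1 μmol/L drug, run per provider; data expressed as percent of kinase activity without drug.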
# [2] = molecular target: Dual specificity mitogen-activated protein kinase kinase 6 (Homo sapiens) (UniProt P52564); assay: Inhibition of MKK6 (unknown origin) at 1 micromol/L relative to control; conditions: dose 1.0 µmol/L
# In short: (§1)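 Commercial kinase profiler panel run to the provider's protocol, with the compound tested at 1 µmol/L. Activity is expressed as percent of kinase activity without compound.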
# RXF 393 = assay: Antiproliferative activity against human RXF 393 cells assessed as reduction in cell growth upto 10 uM measured after 6 days by propidium iodide staining based analysis; type: functional; conditions: time 6.0 day
# In short: (§2)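 ATCC-sourced lines grown without antibiotics; 1,000 cells/well in 1% FBS medium, refed ±drug on days 1 and 4 over a 6-day course. On day 7, propidium iodide (10 μg/mL in D-PBS) read after 30 min for nonviable cells, plate frozen at -80°C 2 h, thawed and reread; proliferative index = postfreeze minus prefreeze signal.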
# HCT-116 [3] = assay: Induction of apoptosis in human HCT-116 cells assessed as increase in oligonucleosomal fragmentation at 1 to 4 micromol/L incubated for 48 hrs by ELISA method; type: functional, cell-based; conditions: dose 1-4 µmol/L
# In short: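 Oligonucleosomal fragmentation by Cell Death Detection ELISA-plus; 5,000 cells/well in 1% FBS medium, treated 48 h (range studied 0.1–10 μmol/L); absorbance normalized to control-treated cells to give nucleosomal enrichment factor.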
# T47D = assay: Antiproliferative activity against human T47D cells assessed as reduction in cell growth upto 10 uM measured after 6 days by propidium iodide staining based analysis; type: functional; conditions: time 6.0 day; in short: as §2
# [4] = Drug concentration in athymic nude mouse plasma xenografted with human HCT-116 cells at 75 mg/kg, po administered twice daily measured after 8 to 12 hrs by LC-MS analysis; type: ADME, organism-based; conditions: in vivo, time 8-12 hrs
# In short: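 HCT116-bearing nude mice given 75 mg/kg twice daily by gavage; plasma collected on day 1 and day 21 at 0.5, 1, 2, 4, 8 and 12 h after dose; drug quantified by LC-MS/MS.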
# K562 = assay: Antiproliferative activity against human K562 cells assessed as reduction in cell growth upto 10 uM measured after 6 days by propidium iodide staining based analysis; type: functional; conditions: time 6.0 day; in short: as §2
# [5] = molecular target: Protein kinase C epsilon type (Homo sapiens, UniProt Q02156); assay: Inhibition of recombinant human PKCepsilon using myelin basic protein as substrate incubated for 60 mins in presence of […] and ATP by microbeta scintillation counter analysis
# In short: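 Recombinant human PKCε at 719 pmol/L. Myelin basic protein substrate at 0.25 mg/mL. 30 µmol/L ATP plus 32P-ATP. Started with enzyme, 60 min at room temperature, H3PO4 quench. Phosphocellulose filter capture, scintillation counting. 10-point series 1–2,000 nmol/L. IC50 from three-variable logistic fit.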
# [6] = molecular target: Protein kinase C gamma type (Homo sapiens, UniProt P05129); assay: Inhibition of recombinant human PKCgamma using myelin basic protein as substrate incubated for 60 mins in presence of […] and ATP by microbeta scintillation counter analysis
# In short: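 Radiometric filter-plate assay with recombinant human PKCγ (128 pmol/L) phosphorylating myelin basic protein (0.25 mg/mL). Buffer: 90 mmol/L HEPES pH 7.5, 5 mmol/L MgCl2, 100 µmol/L CaCl2, phosphatidylserine, diacylglycerol, 0.001% Triton X-100, 4% DMSO, 30 µmol/L ATP plus 32P-ATP. Enzyme added to start; ran 60 min at room temperature; H3PO4 quench; phosphocellulose capture. IC50 from a three-variable logistic fit to a 10-point series, 1–2,000 nmol/L.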
# HCT-116 [7] = assay: Induction of apoptosis in human HCT-116 cells assessed as increase in apoptotic cells incubated for 72 hrs by TUNEL staining based analysis (reference value: 2%); type: functional; conditions: dose 4 µmol/L, at 4 µM
# [8] = molecular target: Protein kinase C alpha type (Homo sapiens) (UniProt P17252); assay: Inhibition of PKCalpha (unknown origin) at 1 micromol/L relative to control; conditions: dose 1.0 µmol/L; in short: as §1
# U-87 MG = assay: Antitumor activity against human U-87 MG cells xenografted in athymic nude mouse assessed as reduction in GSK3beta phosphorylation at serine 9 residue at 75 mg/kg, po administered twice daily measured after 2 to 8 hrs by ELISA method relative to control; type: functional, U-87MG ATCC; parameters: scale not given: the % may be the effect or the level left; conditions: time 2-8 hrs
# In short: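 U87MG-bearing nude mice, 75 mg/kg twice daily by gavage; on day 21 tumors harvested 2, 4 or 8 h post-dose, lysates measured by pGSK3β Ser9 ELISA versus vehicle tumors; Dunnett's method, ANOVA.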
# HCT-116 [9] = assay: Inhibition of ERK in human HCT-116 cells at 1 micromol/L measured upto 4 hrs by Western blotting analysis; type: cell-based; conditions: dose 1.0 µmol/L
# In short: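 Cultured tumor cells treated with 1 μmol/L drug; lysates in cell extraction buffer with protease inhibitors, western blotted with phospho-specific antibodies (pGSK3β Ser9, pAKT Thr308, phospho-ERK) alongside total GSK3β/AKT.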
# Hs-578T = assay: Antiproliferative activity against human Hs-578T cells assessed as reduction in cell growth upto 10 uM measured after 6 days by propidium iodide staining based analysis; type: functional; conditions: time 6.0 day; in short: as §2
# PC-3 = assay: Antiproliferative activity against human PC-3 cells assessed as reduction in cell growth upto 10 uM measured after 6 days by propidium iodide staining based analysis; type: functional; conditions: time 6.0 day; in short: as §2
# Sequence of Mitogen-activated protein kinase 9 (Homo sapiens) (P45984 whole entry, looked up): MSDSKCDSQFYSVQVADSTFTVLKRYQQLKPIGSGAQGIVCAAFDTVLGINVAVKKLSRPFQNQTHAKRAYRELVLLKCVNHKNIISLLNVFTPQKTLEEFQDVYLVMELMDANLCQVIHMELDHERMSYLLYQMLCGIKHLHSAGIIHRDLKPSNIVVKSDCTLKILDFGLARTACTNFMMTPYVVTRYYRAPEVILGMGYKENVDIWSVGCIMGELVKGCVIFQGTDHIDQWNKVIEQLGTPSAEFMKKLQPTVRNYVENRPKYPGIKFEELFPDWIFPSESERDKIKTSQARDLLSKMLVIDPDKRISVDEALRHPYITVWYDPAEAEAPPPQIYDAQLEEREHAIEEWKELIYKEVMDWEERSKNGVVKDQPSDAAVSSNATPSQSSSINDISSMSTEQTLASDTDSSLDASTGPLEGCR
# Sequence of Dual specificity mitogen-activated protein kinase kinase 6 (Homo sapiens) (P52564 whole entry): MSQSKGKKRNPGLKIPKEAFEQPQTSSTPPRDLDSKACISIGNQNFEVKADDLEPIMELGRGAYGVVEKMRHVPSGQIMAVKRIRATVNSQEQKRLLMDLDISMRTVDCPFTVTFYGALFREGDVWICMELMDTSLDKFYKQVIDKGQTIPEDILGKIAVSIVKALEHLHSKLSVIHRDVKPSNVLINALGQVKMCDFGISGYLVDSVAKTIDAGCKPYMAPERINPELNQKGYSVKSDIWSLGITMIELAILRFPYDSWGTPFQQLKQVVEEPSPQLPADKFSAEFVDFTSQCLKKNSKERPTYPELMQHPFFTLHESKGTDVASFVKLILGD
# Sequence of Protein kinase C epsilon type (Q02156 whole entry): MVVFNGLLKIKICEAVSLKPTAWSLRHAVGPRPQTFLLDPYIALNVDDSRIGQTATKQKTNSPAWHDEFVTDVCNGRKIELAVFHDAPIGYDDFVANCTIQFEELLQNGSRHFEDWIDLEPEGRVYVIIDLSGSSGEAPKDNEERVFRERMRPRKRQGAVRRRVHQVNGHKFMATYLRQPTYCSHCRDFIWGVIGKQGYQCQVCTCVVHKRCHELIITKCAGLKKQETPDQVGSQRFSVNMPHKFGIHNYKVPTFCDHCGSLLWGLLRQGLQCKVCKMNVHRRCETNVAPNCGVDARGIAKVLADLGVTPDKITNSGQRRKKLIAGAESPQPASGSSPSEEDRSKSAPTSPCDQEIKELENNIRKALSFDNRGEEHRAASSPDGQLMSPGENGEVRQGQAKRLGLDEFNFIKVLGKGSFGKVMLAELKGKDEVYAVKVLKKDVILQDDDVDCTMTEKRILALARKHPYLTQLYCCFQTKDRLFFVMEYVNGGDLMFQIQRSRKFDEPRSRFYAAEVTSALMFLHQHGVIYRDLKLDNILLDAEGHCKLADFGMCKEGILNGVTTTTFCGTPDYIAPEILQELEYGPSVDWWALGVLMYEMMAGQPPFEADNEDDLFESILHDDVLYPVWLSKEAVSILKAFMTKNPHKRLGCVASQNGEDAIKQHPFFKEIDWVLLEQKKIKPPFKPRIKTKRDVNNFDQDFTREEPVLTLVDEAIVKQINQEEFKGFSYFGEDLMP
structure (smiles),measurement,setting,value
Cl.Cn1cc(C2=C(c3cn(C4CCN(Cc5ccccn5)CC4)c4ccccc34)C(=O)NC2=O)c2ccccc21 [ENZASTAURIN HYDROCHLORIDE],% control activity,[1],103%
same,% control activity,[2],99%
same,Activity,RXF 393,inactive
same,Activity,HCT-116 [3],Active
same,Activity,T47D,inactive
same,Drug uptake,[4],Not Active
same,Activity,K562,Active
same,IC50,[5],110 nM
same,IC50,[6],83 nM
same,Activity,HCT-116 [7],>50%
same,% control activity,[8],23%
same,Activity,U-87 MG,>50%
same,inhibition,HCT-116 [9],inactive
same,Activity,Hs-578T,inactive
same,Activity,PC-3,Active
